Experimental data pooled from the literature.
Each line is one published result; the experiments were not run side by side.
Target: Activin receptor type-1B (ACVR1B, Homo sapiens, UniProt P36896)
Residues used in one study (P36896 24-505): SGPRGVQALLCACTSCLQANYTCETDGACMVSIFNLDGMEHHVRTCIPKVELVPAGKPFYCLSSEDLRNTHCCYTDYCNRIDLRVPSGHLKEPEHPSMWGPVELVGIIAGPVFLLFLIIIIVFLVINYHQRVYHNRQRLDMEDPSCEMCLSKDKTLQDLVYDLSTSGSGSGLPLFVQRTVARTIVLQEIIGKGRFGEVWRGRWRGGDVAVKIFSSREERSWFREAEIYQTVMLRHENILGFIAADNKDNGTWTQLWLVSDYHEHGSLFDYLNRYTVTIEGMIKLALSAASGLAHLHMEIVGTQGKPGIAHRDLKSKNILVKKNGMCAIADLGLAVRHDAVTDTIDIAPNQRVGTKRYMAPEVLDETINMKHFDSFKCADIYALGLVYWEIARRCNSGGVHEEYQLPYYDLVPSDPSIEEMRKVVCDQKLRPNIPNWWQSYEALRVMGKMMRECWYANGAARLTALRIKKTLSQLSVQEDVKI

| Structure (SMILES) | assay | conditions | quantity | value |
| --- | --- | --- | --- | --- |
| Cc1sc(C(=O)NC2COC2)cc1-n1cc(NC(=O)Nc2c(F)cccc2Cl)cn1 | enzyme activity, inhibitor | 10 µM | remaining activity | 78.5% |
| CCN1CCC2(CC1)NC(=O)c1c(c3ccc(Cl)c(Cl)c3n1C)C2C#N (racemic) | thermal stability, DSF | 10 µM | ΔTm | 0 °C |
| COc1cc(Cl)c(C(=O)N[C@@H](CN[C@H]2CC[C@@H](N)CC2)Cc2ccc(C#N)cc2)cc1-c1ccc(CN[C@H](C)c2ccc(C)cc2)o1 | enzyme activity, inhibitor | 1 µM | remaining activity | 92% |
| O=C(NC[C@@H]1[C@H]2CN(C(=O)OCc3cc(C(F)(F)F)cc(C(F)(F)F)c3)C[C@@H]12)c1ccc2[nH]nnc2c1 | cell-free assay, competition with immobilised ligand | 1 µM | remaining binding | 100% |
| Clc1ccc(Nc2nnc(Cc3ccncc3)c3ccccc23)cc1 | cell-free assay | 0.5 µM | remaining signal | 108% |
| Cn1nc(C(=O)NCc2ccc(C(=O)O)cc2)cc1-c1ccc2[nH]ccc2c1 | cell-free assay, competition with immobilised ligand | 0.1 µM | remaining binding | 83% |
| O=C(Nc1cnn(-c2csc(C(=O)NC3COC3)c2)c1)Nc1c(F)cccc1Cl | enzyme activity, inhibitor | 5 µM | remaining activity | 82% |
| c1ccc(N2CCN(Cc3nc4ccccc4[nH]3)CC2)nc1 | cell-free assay, competition with immobilised ligand | 1 µM | remaining binding | 85% |
| CCN(CC)c1ccc(C2=NNC(=O)CC2C)cc1[N+](=O)[O-] (stereo not drawn) | enzyme activity, inhibitor | 10 µM | remaining activity | 109% |
| O=C(CSc1nc2nccnc2c(=O)n1CCc1ccccc1)Nc1nccs1 | enzyme activity, inhibitor | 10 µM | inhibition | 4% |
| CN(C)C1CCN(CC#Cc2nn(C3CCCC3)c3nc(NCc4ccccc4)ncc23)C1 (stereo not drawn) | enzyme activity, inhibitor, FRET | 0.1 µM | inhibition | 0% |
| O=C1Nc2ccc(Cl)cc2C1=Cc1cc(Cl)c(O)c(Cl)c1 | cell-free assay | 0.5 µM | remaining signal | 127% |
| Cn1c2c(Cl)c(Cl)ccc2c2cc(N)[nH]c(=O)c21 | thermal stability, DSF | 10 µM | ΔTm | 3.9 °C |
| CCN(CC)CCNC(=O)c1c(C)[nH]c(/C=C2\C(=O)Nc3ccc(F)cc32)c1C | cell-free assay | 0.5 µM | remaining signal | 101% |
| Cc1ccc(Nc2nccc(N(C)c3ccc4c(C)n(C)nc4c3)n2)cc1S(N)(=O)=O | cell-free assay, inhibitor | 10 µM | inhibition | 17% |
| CCCS(=O)(=O)Nc1ccc(F)c(C(=O)c2c[nH]c3ncc(-c4ccc(Cl)cc4)cc23)c1F | enzyme activity, inhibitor | 1 µM | inhibition | < 10% |
| CN([C@@H]1CCc2c(CC(=O)O)c3cc(S(C)(=O)=O)ccc3n2C1)S(=O)(=O)c1ccc(F)cc1 | cell-free assay, competition with immobilised ligand | 1 µM | remaining binding | 99% |
| Cc1ccc(C(=O)Nc2ccc(CN3CCN(C)CC3)c(C(F)(F)F)c2)cc1C#Cc1cnc2cccnn12 | enzyme activity | 23.5 nM | remaining activity | 100% |
| Cn1c2c(c3ccc(Cl)c(Cl)c31)C(C#N)C1(CCN(C(=O)OC(C)(C)C)CC1)NC2=O (racemic) | thermal stability, DSF | 10 µM | ΔTm | -0.1 °C |
| COc1cc2ncnc(Nc3ccc(Oc4ccccc4)cc3C)c2cc1OC | enzyme activity, inhibitor | 1 µM | inhibition | -2% |
| COc1cc(-c2cc(-c3ccc(N4CCNCC4)cc3)cnc2C)cc(OC)c1OC | enzyme activity, inhibitor | 0.1 µM | inhibition | 9% |
| CNC(=O)c1cc(Oc2ccc(NC(=O)Nc3ccc(Cl)c(C(F)(F)F)c3)cc2)ccn1 | cell-free assay, inhibitor | 0.3 µM | inhibition | -6% |
| CS(=O)(=O)c1cc(C2(NC(=O)c3cncc4c3cnn4-c3ccc(F)cc3)CC2)ccn1 | cell-free assay, competition with immobilised ligand | 1 µM | remaining binding | 100% |
| CC(C)(C)c1nc2c(s1)c1nc(N)ncc1c1ccc(NS(=O)(=O)c3c(F)cccc3F)c(F)c12 | enzyme activity, inhibitor, radiometric | 1 µM | remaining activity | 84% |
| O=C(O)[C@@H]1[C@@H](Cn2nnc3ccccc3c2=O)CC[C@H]1C(=O)c1ccc(OCCC2CCOCC2)cc1 | cell-free assay, competition with immobilised ligand | 1 µM | remaining binding | 100% |
| Cn1c2c(c3ccc(Cl)c(Cl)c31)C(C#N)C(C)(C)NC2=O (stereo not drawn) | thermal stability, DSF | 10 µM | ΔTm | 2.9 °C |
| C[C@@H](c1cccc(C#N)c1)n1cc(Cl)cc(C(N)=O)c1=N | cell-free assay, competition with immobilised ligand | 1 µM | remaining binding | 100% |
| Cc1cnc(NC2CCOCC2)nc1-n1cnc(C(=O)NC(CN)c2cc(F)cc(Cl)c2)c1 (stereo not drawn) | enzyme activity, inhibitor, radiometric | 1 µM | remaining activity | 109% |
| CNCc1ccccc1-c1csc([C@H](C)Nc2nc(C)nc3cc(OC)c(OC)cc23)c1 | cell-free assay, competition with immobilised ligand | 1 µM | remaining binding | 100% |
| Nc1ncnc2occ(-c3ccc(NC(=O)Nc4cc(C(F)(F)F)ccc4F)cc3)c12 | cell-free assay | 20 µM | remaining signal | 99% |
